Source: paper PMC6677133 (European journal of medicinal chemistry, 2019)
Residues, ends and D or L forms follow the SMILES beside them.

Legend:
[1] = tested on: NL4–3 strain of HIV-1 (X4 strain); experiment: Anti-HIV-1 entry assay, one-day culture, intracellular p24 antigen in PBMCs; assay type: cell-based; conditions: unlinked control fragments alone; assay format not stated
CXCR4 = CXCR4 (Homo sapiens, UniProt P61073); experiment: CXCR4 internalization assay, CHO-CXCR4-FLAG cells; assay type: cell-based; conditions: 1h of treatment at 100 nM
CXCR4, sequence (P61073 whole entry): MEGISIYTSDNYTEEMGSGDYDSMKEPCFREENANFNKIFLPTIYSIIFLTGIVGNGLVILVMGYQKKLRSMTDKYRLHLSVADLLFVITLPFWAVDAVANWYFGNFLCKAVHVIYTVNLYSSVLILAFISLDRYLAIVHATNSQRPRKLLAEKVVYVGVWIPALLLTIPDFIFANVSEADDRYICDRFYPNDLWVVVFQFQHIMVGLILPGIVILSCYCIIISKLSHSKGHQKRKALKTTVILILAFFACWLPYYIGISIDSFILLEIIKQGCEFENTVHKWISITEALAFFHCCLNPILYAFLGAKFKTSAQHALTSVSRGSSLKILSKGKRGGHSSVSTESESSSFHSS
Method in brief: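 CHO cells expressing N-terminally FLAG-tagged CXCR4 washed at 4°C in RPMI 1640 with 0.5% BSA. Seeded 3×10^5/well and exposed at 37°C to graded test compound, with SDF-1α as positive control. Surface receptor stained with anti-FLAG then FITC anti-mouse antibody, each 30 min at 4°C, and read at 485/528 nm. At least three independent experiments, mean ± SEM.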

| CXCR4 internalization (CXCR4) | Compound | antiviral activity [1] |
| --- | --- | --- |
|  | C[C@@H](O)[C@H](NC(=O)[C@H](CCCNC(=N)N)NC(=O)[C@@H]1CCCN1C(=O)[C@H](CC(N)=O)NC(=O)[C@H](CC(N)=O)NC(=O)[C@H](CC(N)=O)NC(=O)[C@@H](NC(=O)[C@H](CCCCN)NC(=O)[C@H](CCCNC(=N)N)NC(=O)[C@H](CCCCN)NC(=O)CCCCCN)[C@@H](C)O)C(=O)N[C@@H](CS)C(N)=O [AR6r] (HELM PEPTIDE1{[NCCCCCC(=O)[*:2]].K.R.K.T.N.N.N.P.R.T.C.[am]}$$$$V2.0) | did not show any antiviral activity |
| 43.87% | SDF-1α |  |
